{"data": "Published values collected from several papers", "target": "Phosphorylase b kinase gamma catalytic chain, skeletal muscle/heart isoform (PHKG1, Homo sapiens, UniProt Q16816)", "note": "Compare with care: the assays were run in different laboratories."}
{"SMILES": "Cc1cnc(Nc2ccc(C(=O)N3CCC(N4CCCC4)CC3)cc2)nc1-c1cc2ccccc2s1", "read-out": "binding", "method": "competition with immobilised ligand", "concentration": "1 µM", "remaining binding [%]": 54}
{"SMILES": "c1cncc(-c2cccc(Nc3nccc(NC4CCCCC4)n3)c2)c1", "read-out": "binding", "method": "competition with immobilised ligand", "concentration": "10 µM", "remaining binding [%]": 75}
{"SMILES": "O=C(N[C@H]1CCCCC/C=C\\C2C[C@@]2(C(=O)O)NC(=O)[C@@H]2C[C@@H](Oc3ccncc3)CN2C1=O)OC1CCCC1 (stereo partly shown)", "read-out": "binding", "method": "competition with immobilised ligand", "concentration": "1 µM", "remaining binding [%]": 88}
{"SMILES": "C=CC(=O)N1CCC(C(=O)NCC(=O)N2CCN(c3nc(-c4cnc(N)nc4C(F)F)nc(N4CCOCC4)n3)CC2)CC1", "read-out": "binding", "method": "competition with immobilised ligand", "concentration": "1 µM", "remaining binding [%]": 100}
{"SMILES": "C[C@@H]1CCN(c2nccc(-c3cnn4ncccc34)n2)C1", "read-out": "binding", "concentration": "1 µM", "remaining binding [%]": 100}
{"SMILES": "O=C(NCCCN1CCOCC1)c1ccc(Nc2nccc(-c3cc4ccccc4s3)n2)cc1", "read-out": "binding", "method": "competition with immobilised ligand", "concentration": "1 µM", "remaining binding [%]": 49}
{"SMILES": "CC(=O)C1=C(C)N(c2cccc(C(F)(F)F)c2)C(=O)N[C@@H]1c1ccc(C#N)nc1", "read-out": "cell-free assay", "method": "competition with immobilised ligand", "concentration": "1 µM", "remaining binding [%]": 100}
{"SMILES": "O=C(Nc1c[nH]nc1C(=O)NC1CCNCC1)c1cc(F)cc(F)c1", "read-out": "binding", "method": "competition with immobilised ligand", "concentration": "1 µM", "remaining binding [%]": 93}
{"SMILES": "Cc1c(NC(=O)c2cc(C(N)=O)nc3cc(F)ccc23)c(C(F)(F)F)nn1Cc1ccc(C(C)(C)C)cc1", "read-out": "cell-free assay", "method": "competition with immobilised ligand", "concentration": "1 µM", "remaining binding [%]": 100}
{"SMILES": "CN(CCCC(F)(F)F)c1nccc(-c2cnn3ncccc23)n1", "read-out": "binding", "concentration": "1 µM", "remaining binding [%]": 100}
{"SMILES": "O=C(NCc1ncc(C(F)(F)F)cc1Cl)c1ccc2c(c1)C1(CCS(=O)(=O)CC1)[C@@H](C1CC1)N2S(=O)(=O)c1ccc(F)cc1", "read-out": "cell-free assay", "method": "competition with immobilised ligand", "concentration": "1 µM", "remaining binding [%]": 100}
{"SMILES": "O=C(c1ccc(Nc2ncc(Cl)c(-c3ccc(Cl)s3)n2)cc1)N1CCC(N2CCCC2)CC1", "read-out": "binding", "method": "competition with immobilised ligand", "concentration": "1 µM", "remaining binding [%]": 85}
{"SMILES": "CN(c1nccc(-c2cnn3ncccc23)n1)C1CC1", "read-out": "binding", "concentration": "1 µM", "remaining binding [%]": 100}
{"SMILES": "Cc1nc(N2CC[C@@H](O)C2)ncc1-c1cc(C(F)(F)F)cc2[nH]ncc12", "read-out": "cell-free assay", "method": "competition with immobilised ligand", "concentration": "1 µM", "remaining binding [%]": 81}
{"SMILES": "COc1cnc(Nc2cccc(S(N)(=O)=O)c2)nc1N1CCN(c2ccccc2)CC1", "read-out": "binding", "method": "competition with immobilised ligand", "concentration": "1 µM", "remaining binding [%]": 97}
{"SMILES": "CN(C)c1ncc(F)c(-c2cnn3ncccc23)n1", "read-out": "binding", "concentration": "1 µM", "remaining binding [%]": 100}
{"SMILES": "CCCOc1ccc([C@@H]2[C@@H](C(=O)O)[C@H](c3ccc4c(c3)OCO4)CN2CC(=O)Nc2c(CC)cccc2CC)cc1", "read-out": "cell-free assay", "method": "competition with immobilised ligand", "concentration": "1 µM", "remaining binding [%]": 97}
{"SMILES": "COc1cnc(Nc2cccc(S(N)(=O)=O)c2)nc1N1CCN(c2ccccc2)C(=O)C1", "read-out": "binding", "method": "competition with immobilised ligand", "concentration": "1 µM", "remaining binding [%]": 100}
{"SMILES": "Cc1cnn2ncc(-c3ccnc(N(C)C)n3)c2c1", "read-out": "binding", "concentration": "1 µM", "remaining binding [%]": 85}
{"SMILES": "N#CC1(c2ccccn2)CCN(Cc2cc(C(=O)N3CCCC3)c(=O)n3ccccc23)CC1", "read-out": "cell-free assay", "method": "competition with immobilised ligand", "concentration": "1 µM", "remaining binding [%]": 100}
{"SMILES": "CN(C)c1nccc(-c2cnn3ncccc23)n1", "read-out": "binding", "concentration": "1 µM", "remaining binding [%]": 100}
{"SMILES": "COc1ncc2cc3ccccc3nc2c1C#N", "read-out": "cell-free assay", "method": "competition with immobilised ligand", "concentration": "5 µM", "remaining binding [%]": 83}
